≈ marks a conversion by molar mass, not a printed value. Calls of active or inactive are those of the source. The rule behind the calls is not given here.
Experiments:
[1] = system: Aspergillus niger; assay: Antifungal activity against Aspergillus niger ATCC 10335 after 24 hrs by agar dilution method; type: functional; conditions: ATCC 10335, 24 h
In short: (§1)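 Agar dilution on Sabouraud glucose agar with 2-fold dilutions from 128 to 0.5 μg/mL and final DMSO below 2% (v/v). Inocula were spotted with a 0.005 mL loop: C. albicans at 10^5 cells/mL and filamentous fungi at 10^6 spores/mL. Plates were incubated at 29 °C in duplicate, for 24 h (C. albicans, A. niger) or 72 h (dermatophytes).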

[2] = system: Salmonella typhi; assay: Antibacterial activity against Salmonella typhi ATCC 06539 at 128 ug/ml after 24 hrs by broth microdilution method; type: functional, organism-based; conditions: Salmonella enterica subsp. enterica serovar Typhi
In short: (§2)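 Strains kept on Mueller-Hinton agar at 4 °C, grown in MH broth at 37 °C for 18 h before testing. NCCLS standard broth microdilution, serial dilution over 0.125−128 μg/mL. Inoculum set to 10^5 CFU/mL by 0.5 McFarland standard. Plates incubated at 37 °C for 24 h, then p-iodonitrotetrazolium violet (0.5 mg/mL) added. Red colour marks viable cells; growth at the top concentration scored.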

[3] = system: Staphylococcus aureus; assay: Antibacterial activity against methicillin-resistant Staphylococcus aureus ATCC 33591 after 24 hrs by broth microdilution method; type: functional; conditions: ATCC 33591, 24 h
In short: (§3)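 Strains were kept on Mueller-Hinton agar at 4 °C and grown in MH broth at 37 °C for 18 h. Broth microdilution followed NCCLS, with serial dilutions over 0.125–128 μg/mL and an inoculum of 10^5 CFU/mL set by the 0.5 McFarland standard. Plates were incubated at 37 °C for 24 h, then p-iodonitrotetrazolium violet (0.5 mg/mL) was added. MIC was the lowest concentration without red colour.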

[4] = system: Trichophyton mentagrophytes; assay: Antifungal activity against Trichophyton mentagrophytes ATCC 28185 after 72 hrs by agar dilution method; type: functional; conditions: ATCC 28185, 72 h; in short: as §1
[5] = system: Escherichia coli; assay: Antibacterial activity against Escherichia coli ATCC 25922 at 128 ug/ml after 24 hrs by broth microdilution method; type: functional, organism-based; in short: as §2
[6] = system: Candida albicans; assay: Antifungal activity against Candida albicans ATCC 10231 after 24 hrs by agar dilution method; type: functional; in short: as §1
[7] = system: Staphylococcus aureus; assay: Antibacterial activity against beta-lactamase producing methicillin-resistant Staphylococcus aureus ATCC 11632 after 24 hrs by broth microdilution method; type: functional; conditions: ATCC 11632, 24 h; in short: as §3
[8] = system: Trichophyton rubrum; assay: Antifungal activity against Trichophyton rubrum ATCC 28188 after 72 hrs by agar dilution method; type: functional; conditions: ATCC 28188, 72 h; in short: as §1
[9] = system: Proteus mirabilis; assay: Antibacterial activity against Proteus mirabilis ATCC 43071 at 128 ug/ml after 24 hrs by broth microdilution method; type: functional, organism-based; in short: as §2
[10] = system: Staphylococcus aureus; assay: Antibacterial activity against methicillin-sensitive Staphylococcus aureus ATCC 6358 after 24 hrs by broth microdilution method; type: functional; conditions: ATCC 6358, 24 h; in short: as §3
[11] = system: Staphylococcus aureus; assay: Antibacterial activity against methicillin-resistant Staphylococcus aureus ATCC 43300 after 24 hrs by broth microdilution method; type: functional; conditions: ATCC 43300, 24 h; in short: as §3

Compound | MIC [1] [µg/mL] | Activity [2] | MIC [3] [µg/mL] | MIC [4] [µg/mL] | Activity [5] | MIC ([6]; ATCC 10231, 24 h) [µg/mL] | MIC [7] [µg/mL] | MIC [8] [µg/mL] | Activity [9] | MIC [10] [µg/mL] | MIC [11] [µg/mL] | MIC [6] [µg/mL]
COc1cc2c(=O)onc3c2c(c1OC)-c1cccc(OC)c1[C@@H]3SCC(N)=O | 25 (≈ 60.3 µM) | inactive | 0.25 (≈ 0.603 µM) | 1 (≈ 2.41 µM) | inactive | 25 (≈ 60.3 µM) | 0.25 (≈ 0.603 µM) | 1 (≈ 2.41 µM) | inactive | 0.5 (≈ 1.21 µM) | 0.25 (≈ 0.603 µM) | 
CC1(C)S[C@@H]2[C@H](NC(=O)[C@H](N)c3ccccc3)C(=O)N2[C@H]1C(=O)O [AMPICILLIN] |  |  | 128 (≈ 366 µM) |  |  |  | 64 (≈ 183 µM) |  |  | 2 (≈ 5.72 µM) | 128 (≈ 366 µM) | 
O=C(N[C@H](CO)[C@H](O)c1ccc([N+](=O)[O-])cc1)C(Cl)Cl [CHLORAMPHENICOL] |  |  | 2 (≈ 6.19 µM) |  |  |  | 2 (≈ 6.19 µM) |  |  | 1 (≈ 3.09 µM) | 2 (≈ 6.19 µM) | 
Clc1ccc(COC(Cn2ccnc2)c2ccc(Cl)cc2Cl)c(Cl)c1 (configuration not stated) [MICONAZOLE] | 16 (≈ 38.4 µM) |  |  | 2 (≈ 4.81 µM) |  |  |  | 2 (≈ 4.81 µM) |  |  |  | 
Cc1onc(-c2ccccc2)c1C(=O)N[C@@H]1C(=O)N2[C@@H]1SC(C)(C)[C@@H]2C(=O)O [OXACILLIN] |  |  | 128 (≈ 319 µM) |  |  |  | 32 (≈ 79.7 µM) |  |  | 2 (≈ 4.98 µM) | 128 (≈ 319 µM) | 
NYSTATIN |  |  |  |  |  |  |  |  |  |  |  | 8
